Tests used:
[1] = test system: Mus musculus; test: Immunomodulatory activity in ip dosed BALB/c mouse assessed as reduction in lymphocyte using FITC-conjugated hamster antimouse CD3e antibody by flow cytometry; format: functional
Procedure, shortened: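 Male BALB/c mice given the alcohol form intraperitoneally; peripheral blood taken from posterior vena cava 24 h later, hemolyzed and fixed. CD3+ T and CD45R+ (B220) B cells counted by two-colour flow cytometry. ED50 is the dose lowering lymphocyte count by 50% versus vehicle-treated controls; 5 animals per compound.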

[2] = target: Sphingosine 1-phosphate receptor 3 (Homo sapiens, UniProt Q99500); test: Agonist activity at human S1P3 receptor expressed in CHO cells assessed as intracellular calcium mobilization; format: functional, cell-based
Sequence of Sphingosine 1-phosphate receptor 3 (Q99500 whole entry): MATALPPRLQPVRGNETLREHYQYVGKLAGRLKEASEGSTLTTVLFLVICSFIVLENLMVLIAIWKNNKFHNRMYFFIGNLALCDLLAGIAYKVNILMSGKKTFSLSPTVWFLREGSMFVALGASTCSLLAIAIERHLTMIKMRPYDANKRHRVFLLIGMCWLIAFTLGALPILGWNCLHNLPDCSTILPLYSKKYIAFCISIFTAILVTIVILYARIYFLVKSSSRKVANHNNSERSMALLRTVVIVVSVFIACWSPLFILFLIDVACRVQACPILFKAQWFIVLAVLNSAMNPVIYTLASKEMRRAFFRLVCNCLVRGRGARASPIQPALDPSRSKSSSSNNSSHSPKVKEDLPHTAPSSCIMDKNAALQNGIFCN

[3] = target: Sphingosine 1-phosphate receptor 1 (Homo sapiens, UniProt P21453); test: Agonist activity at human S1P1 receptor expressed in human Chem1 cells assessed as intracellular calcium mobilization; format: functional, cell-based
Sequence of Sphingosine 1-phosphate receptor 1 (P21453 whole entry): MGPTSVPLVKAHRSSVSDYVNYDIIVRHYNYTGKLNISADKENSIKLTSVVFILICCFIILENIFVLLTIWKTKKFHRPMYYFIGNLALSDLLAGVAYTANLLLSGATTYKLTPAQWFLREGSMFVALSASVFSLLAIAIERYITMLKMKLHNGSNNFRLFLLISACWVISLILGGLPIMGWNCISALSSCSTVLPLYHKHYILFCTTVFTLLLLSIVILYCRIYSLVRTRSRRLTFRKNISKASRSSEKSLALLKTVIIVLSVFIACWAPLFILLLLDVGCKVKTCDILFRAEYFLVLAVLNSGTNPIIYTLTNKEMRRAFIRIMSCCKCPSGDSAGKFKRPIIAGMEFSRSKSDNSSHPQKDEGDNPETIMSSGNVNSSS

[4] = test system: Rattus norvegicus; test: Toxicity in iv dosed Sprague-Dawley rat assessed as reduction in heart rate; format: organism-based; conditions: in vivo
Procedure, shortened: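 Male Sprague-Dawley rats anesthetized with ip pentobarbital sodium (50 mg/kg); phosphate form injected iv over about 30 s at 0.03 to 3 mg/kg. Heart rate counted from R waves of lead II ECG before dosing and 1, 2, 3, 4, 5, 10 and 15 min after. ID50 is the dose lowering heart rate by 50% versus vehicle control; 3-6 animals per compound.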

| EC50 [2] [nM] | EC50 [3] [nM] | SMILES | ED50 [1] [mg/kg] | ID50 [4] [mg/kg] |
| --- | --- | --- | --- | --- |
|  |  | COc1ccc(Sc2ccc(-c3ccc(CCC(N)(CO)CO)cc3)c(F)c2)cc1 | 0.28 |  |
|  |  | COc1cccc(Sc2ccc(-c3ccc(CCC(N)(CO)CO)cc3)c(F)c2)c1 | 0.11 |  |
|  |  | NC(CO)(CO)CCc1ccc(-c2ccc(SCc3ccccc3)cc2F)cc1 | 0.04 |  |
| > 1000 | 3 | Cc1ccc(Sc2ccc(-c3ccc(CCC(N)(CO)COP(=O)(O)O)cc3)c(F)c2)cc1 (configuration not stated) |  |  |
|  |  | CC(C)c1ccc(Sc2ccc(-c3ccc(CCC(N)(CO)CO)cc3)c(F)c2)cc1 | 0.15 |  |
| 51 | 0.53 | CCCCOc1ccc(-c2ccc(CCC(N)(CO)COP(=O)(O)O)cc2)c(F)c1.F (configuration not stated) |  | 0.009 |
| > 1000 | 1.2 | CCCCOc1cc(F)c(-c2ccc(CCC(N)(CO)COP(=O)(O)O)cc2)cc1F (configuration not stated) |  |  |
| > 1000 | 3.1 | CCCCOc1ccc(-c2ccc(CCC(N)(CO)COP(=O)(O)O)cc2)cc1Cl (configuration not stated) |  |  |
|  |  | NC(CO)(CO)CCc1ccc(-c2ccc(Sc3ccc(C(F)(F)F)cc3)cc2F)cc1 | 0.34 |  |
| > 1000 | 2 | Cc1cccc(Sc2ccc(-c3ccc(CCC(N)(CO)COP(=O)(O)O)cc3)c(F)c2)c1 (configuration not stated) |  | 0.063 |
| > 1000 | 4.2 | Cc1ccc(Sc2ccc(-c3ccc(CCC(N)(CO)COP(=O)(O)O)c(Cl)c3)c(F)c2)cc1 (configuration not stated) |  | 0.016 |
|  |  | NC(CO)(CO)CCc1ccc(-c2ccc(Oc3ccccc3)cc2)cc1Cl | 0.16 |  |
|  |  | NC(CO)(CO)CCc1ccc(-c2ccc(OCc3ccccc3)cc2)cc1Cl | 0.13 |  |
|  |  | CCCCOc1ccc(-c2ccc(CCC(N)(CO)CO)cc2)c(C)c1 | 3.4 |  |
|  |  | NC(CO)(CO)CCc1ccc(-c2ccc(Sc3ccc(F)cc3)cc2F)cc1 | 0.07 |  |
|  |  | NC(CO)(CO)CCc1ccc(-c2ccc(Sc3cccc(F)c3)cc2F)cc1 | 0.16 |  |
| 13 | 1.6 | NC(CO)(CCc1ccc(-c2ccc(OCc3ccccc3)cc2)cc1Cl)COP(=O)(O)O (configuration not stated) |  | 0.017 |
|  |  | NC(CO)(CO)CCc1ccc(-c2ccc(OCc3ccccc3)cc2F)cc1 | 0.01 |  |
|  |  | NC(CO)(CO)CCc1ccc(-c2ccc(SCc3ccccc3)cc2)cc1Cl | 0.08 |  |
|  |  | NC(CO)(CO)CCc1ccc(-c2ccc(Sc3ccccc3)cc2F)cc1 | 0.42 |  |
| 4.9 | 0.84 | NC(CO)(CCc1ccc(-c2ccc(SCc3ccccc3)cc2F)cc1)COP(=O)(O)O (configuration not stated) |  | 0.008 |
|  |  | NC(CO)(CO)CCc1ccc(-c2ccc(Sc3ccc(Cl)cc3)cc2F)cc1 | 0.18 |  |
|  |  | CCc1ccc(Sc2ccc(-c3ccc(CCC(N)(CO)CO)cc3)c(F)c2)cc1 | 0.04 |  |
|  |  | CCCCOc1cc(F)c(-c2ccc(CCC(N)(CO)CO)cc2)cc1F | 0.15 |  |

| EC50 [2] [nM] | EC50 [3] [nM] | SMILES | ED50 [1] [mg/kg] | ID50 [4] [mg/kg] |
| --- | --- | --- | --- | --- |
|  |  | CCCCOc1ccc(-c2ccc(CCC(N)(CO)CO)cc2)cc1F | 0.21 |  |
|  |  | CCCCOc1ccc(-c2ccc(CCC(N)(CO)CO)cc2)cc1Cl | 1.3 |  |
|  |  | NC(CO)(CO)CCc1ccc(-c2ccc(Oc3ccccc3)cc2)cc1 | 0.25 |  |
| > 1000 | 1.3 | CCCCOc1ccc(-c2ccc(CCC(N)(CO)COP(=O)(O)O)cc2)cc1F (configuration not stated) |  |  |
|  |  | CCCCCc1ccc(-c2ccc(CCC(N)(CO)CO)c(Cl)c2)cc1 | 0.11 |  |
|  |  | CCCCOc1ccc(-c2ccc(CCC(N)(CO)CO)cc2)cc1 | 0.22 |  |
|  |  | CCCCOc1ccc(-c2ccc(CCC(N)(CO)CO)c(Cl)c2)cc1 | 0.08 |  |
| 4.1 | 1.1 | NC(CO)(CCc1ccc(-c2ccc(OCc3ccccc3)cc2F)cc1)COP(=O)(O)O (configuration not stated) |  | 0.014 |
| 83 | 1.8 | Cc1ccc(Oc2ccc(-c3ccc(CCC(N)(CO)COP(=O)(O)O)cc3)c(F)c2)cc1 (configuration not stated) |  | 0.016 |
| > 1000 | 3.6 | NC(CO)(CCc1ccc(-c2ccc(Sc3ccccc3)cc2F)cc1)COP(=O)(O)O (configuration not stated) |  |  |
|  |  | CCCCOc1ccc(-c2ccc(CCC(N)(CO)CO)cc2)c(F)c1 | 0.06 |  |
| > 1000 | 0.62 | CCCCOc1ccc(-c2ccc(CCC(N)(CO)COP(=O)(O)O)c(Cl)c2)cc1 (configuration not stated) |  | 0.013 |
|  |  | Cc1ccc(Oc2ccc(-c3ccc(CCC(N)(CO)CO)cc3)c(F)c2)cc1 | 0.04 |  |
|  |  | Cc1ccc(Sc2ccc(-c3ccc(CCC(N)(CO)CO)cc3)c(F)c2)cc1 | 0.05 |  |
|  |  | Cc1cccc(Sc2ccc(-c3ccc(CCC(N)(CO)CO)cc3)c(F)c2)c1 | 0.13 |  |
|  |  | Cc1ccc(Sc2ccc(-c3ccc(CCC(N)(CO)CO)c(Cl)c3)c(F)c2)cc1 | 0.04 |  |
| > 1000 | 21 | NC(CO)(CCc1ccc(-c2ccc(Oc3ccccc3)cc2)cc1)COP(=O)(O)O (configuration not stated) |  | 0.14 |
| > 1000 | 4.7 | NC(CO)(CCc1ccc(-c2ccc(Oc3ccccc3)cc2)cc1Cl)COP(=O)(O)O (configuration not stated) |  | 0.087 |
|  |  | CCCCCc1ccc(-c2ccc(CCC(N)(CO)CO)cc2)c(F)c1 | 0.1 |  |
| > 1000 | 1.1 | CCCCCc1ccc(-c2ccc(CCC(N)(CO)COP(=O)(O)O)cc2)c(F)c1 (configuration not stated) |  |  |
| > 1000 | 0.64 | CCCCCc1ccc(-c2ccc(CCC(N)(CO)COP(=O)(O)O)c(Cl)c2)cc1 (configuration not stated) |  |  |
| > 1000 | 0.81 | CCCCOc1ccc(-c2ccc(CCC(N)(CO)COP(=O)(O)O)cc2)cc1 (configuration not stated) |  | 0.008 |
|  |  | CCCCCCCCc1ccc(CCC(N)(CO)COP(=O)(O)O)cc1 (configuration not stated) |  | 0.012 |
|  |  | CCCCCCCCc1ccc(CCC(N)(CO)CO)cc1 [FINGOLIMOD] | 0.02 |  |
